Data on one molecule can be found in ChEMBL document CHEMBL4480390, “Cink4T, a quinazolinone-based dual inhibitor of Cdk4 and tubulin polymerization, identified via ligand-based virtual screening, for efficient anticancer therapy” (Eur J Med Chem, 2019).

In test [1] the test system is Calu-1. As to the kind of experiment: Cell cycle arrest in human Calu1 cells assessed as increase in accumulation at S phase at 1.8 uM treated 18 hrs post serum-starvation measured after 18 hrs in presence of fresh medium containing FBS by propidium iodide staining based flow cytometry relative to control. The format is functional. Background: Flow cytometry measures light scatter and fluorescence of single cells or particles in a stream.

The subject of test [2] is T47D. As to the kind of experiment: Cell cycle arrest in human T47D cells assessed as ratio of G1 to S phase at 1.5 uM measured after 18 hrs by propidium iodide staining based flow cytometry (reference value: 2.65). The format is functional.
Test [3] concerns A549. As to the kind of experiment: Cell cycle arrest in human A549 cells assessed as accumulation at S phase at 0.8 uM treated 32 hrs post mimosine addition measured after 18 hrs in presence of fresh medium by propidium iodide staining based flow cytometry (reference value: 23%). The format is functional.
Test [4] deals with T1, Cyclin-dependent kinase 4/cyclin D1 (Homo sapiens) (UniProt P11802+P24385). The test is described as follows: Inhibition of CDK4/cyclin D1 in human T47D cells assessed as reduction in phosphorylation of pRb at Ser807/11 residues at 0.75 uM measured after 18 hrs by Western blot analysis. It counts as cell-based. Summed up: (§1)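 T47D cells left untreated or treated 18 h at 0.75 or 1.5 µM. Western blots probed with phospho-specific pRb antibodies (Ser780, Ser795, Ser807/811) and a total-pRb antibody; HRP-conjugated secondary for detection.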
A general note: Immunoblotting shows a protein as a band on a membrane.

Test [5] deals with T47D. As to the kind of experiment: Cell cycle arrest in human T47D cells assessed as accumulation at sub-G1 phase at 1.5 uM treated 18 hrs post serum-starvation measured after 18 hrs in presence of fresh medium containing FBS by propidium iodide staining based flow cytometry relative to control. It counts as functional.
The test system of test [6] is Calu-1. The test is described as follows: cells. To be noted: Homo sapiens, Calu-1, 72 h.
Test [7] has as its system MDA-MB-468. The test is described as follows: Cell cycle arrest in human MDA-MB-468 cells assessed as accumulation at sub-G1 phase at 10.85 uM measured after 18 hrs by propidium iodide staining based flow cytometry relative to control. The format is functional.
Another test has as its target CDK6/cyclin D1 (Homo sapiens, UniProt Q00534). The test is described as follows: Inhibition of CDK6/cyclin D1 (unknown origin) using RBER-CHKtide as substrate measured after 1 hr by ADP-glo luminescence assay. It counts as protein-complex assay. The gist of the method: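 ADP-Glo kinase assay with 200 ng Cdk-cyclin enzyme, ATP (125 µM in 2.5x mix) and 25 µg substrate (RBCTF or RBER-CHKtide, per Cdk). Buffer: Tris, MgCl2, BSA, DTT, MnCl2 cofactor, DMSO. Reaction 1 h at 21°C; ADP-Glo 40 min, then detection reagent 40 min. Luminescence read. IC50 by 4-parameter fit; three independent experiments.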
On the technique in general: In ADP-Glo the light output rises with the ADP produced.

Test [8] deals with MDA-MB-468. As to the kind of experiment: Cell cycle arrest in human MDA-MB-468 cells assessed as ratio of G1 to S phase at 10.85 uM measured after 18 hrs by propidium iodide staining based flow cytometry (reference value: 2.17). The format is functional.
In test [9] the test system is Calu-1. The test is described as follows: Cell cycle arrest in human Calu1 cells assessed as accumulation at G0/G1 phase at 0.9 uM treated 18 hrs post serum-starvation measured after 18 hrs in presence of fresh medium containing FBS by propidium iodide staining based flow cytometry (reference value: 69.2%). The format is functional.
Test [10] relates to A549. As to the kind of experiment: Cell cycle arrest in human A549 cells assessed as ratio of G1 to S phase at 1.6 uM measured after 18 hrs by propidium iodide staining based flow cytometry (reference value: 2.7). It counts as functional.
In test [11] the test system is A549. As to the kind of experiment: Cell cycle arrest in human A549 cells assessed as ratio of G1 to S phase at 1.6 uM treated 32 hrs post mimosine addition measured after 18 hrs in presence of fresh medium by propidium iodide staining based flow cytometry (reference value: 2.5). The format is functional.
Test [12] addresses Cyclin-dependent kinase 1/cyclin B1 (Homo sapiens, UniProt P06493). The test is described as follows: Inhibition of recombinant human N-terminal GST/His6-tagged CDK1 (M1 to M297 residues)/CyclinB1 (M1 to V433 residues) expressed in Sf9 insect cells using RBCTF as substrate measured after 1 hr by ADP-glo luminescence assay.
In test [13] the test system is A549. As to the kind of experiment: Cell cycle arrest in human A549 cells assessed as accumulation at G2/M phase at 0.8 uM treated 32 hrs post mimosine addition measured after 18 hrs in presence of fresh medium by propidium iodide staining based flow cytometry (reference value: 14%). It counts as functional.
Test [14] has as its system A549. The test is described as follows: Cell cycle arrest in human A549 cells assessed as accumulation at G2/M phase at 0.8 uM measured after 18 hrs by propidium iodide staining based flow cytometry (reference value: 18%). The format is functional.
For test [15], the system named is A549. The test is described as follows: Cell cycle arrest in human A549 cells assessed as accumulation at S phase at 1.6 uM treated 32 hrs post mimosine addition measured after 18 hrs in presence of fresh medium by propidium iodide staining based flow cytometry (reference value: 23%). It counts as functional.
For test [16], the system named is A549. As to the kind of experiment: Cell cycle arrest in human A549 cells assessed as accumulation at G0/G1 phase at 1.6 uM treated 32 hrs post mimosine addition measured after 18 hrs in presence of fresh medium by propidium iodide staining based flow cytometry (reference value: 58%). The format is functional.
The target of test [17] is T1, Cyclin-dependent kinase 4/cyclin D1 (Homo sapiens). The test is described as follows: Inhibition of CDK4/cyclin D1 in human T47D cells assessed as reduction in phosphorylation of pRb at Ser807/11 residues at 1.5 uM measured after 18 hrs by Western blot analysis. It counts as cell-based. Summed up: as §1
The target in the next test is Tubulin (Sus scrofa) (UniProt P02554+P02550). The test is described as follows: Inhibition of porcine tubulin polymerization at 5 uM incubated for 1 min by fluorescence based assay. The format is protein assay. Summed up: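 Compounds added from 10x stocks in duplicate and warmed at 37°C ≤1 min. Ice-cold tubulin pre-mix then added. Fluorescent reporter read at ex 360/em 460 nm for 60 min. Paclitaxel served as enhancer control, CaCl2 as inhibitor control.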

The next test addresses T2, Cytochrome P450 1A2 (Homo sapiens, UniProt P05177).
T2 sequence (P05177 whole entry): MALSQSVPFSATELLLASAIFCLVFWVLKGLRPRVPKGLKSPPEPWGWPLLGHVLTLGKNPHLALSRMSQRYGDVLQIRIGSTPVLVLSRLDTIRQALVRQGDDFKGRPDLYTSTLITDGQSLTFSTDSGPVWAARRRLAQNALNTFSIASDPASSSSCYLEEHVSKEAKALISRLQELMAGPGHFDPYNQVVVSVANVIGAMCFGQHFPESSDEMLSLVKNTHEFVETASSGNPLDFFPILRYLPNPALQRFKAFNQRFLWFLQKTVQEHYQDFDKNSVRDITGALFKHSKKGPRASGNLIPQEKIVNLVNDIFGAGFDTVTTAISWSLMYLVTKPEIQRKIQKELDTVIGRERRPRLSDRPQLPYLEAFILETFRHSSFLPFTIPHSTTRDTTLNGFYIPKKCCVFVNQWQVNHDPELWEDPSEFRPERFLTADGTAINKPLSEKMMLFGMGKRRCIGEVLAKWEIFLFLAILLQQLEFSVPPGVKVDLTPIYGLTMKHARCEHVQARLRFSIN
The test is described as follows: Inhibition of recombinant human CYP1A2 expressed in baker's yeast-derived microsomes using 3-cyano-7-ethoxycoumarin as substrate by fluorescence assay. The format is ADME.

The target of another test is CDK2/Cyclin A2 (Homo sapiens, UniProt P24941). The test is described as follows: Inhibition of human full length N-terminal GST-fused CDK2 (M1 to L298 residues)/human full length Cyclin-A2 (M1 to L432 residues) expressed in Sf9 cells using histone H1 as substrate measured after 1 hr by ADP-glo luminescence assay.

Calls of active or inactive are those of the source. The rule behind the calls is not given here. Bounds are passed on as bounds.

A word on the EC50: it is the concentration at which the effect is half-maximal. Low readings indicate a more potent agent, high ones a less potent agent. One may read the IC50 as the concentration that gives 50% inhibition. Turning to `O=C(COc1ccc(-c2nc3ccccc3c(=O)[nH]2)cc1)Nc1cccc(Cl)c1`, the Activity is -0.8% in the test with Calu-1 [1]; 24% in the test on A549 [3]; 18.6% in the test with T47D [5]; 0% in the test on MDA-MB-468 [7]; 75% in the test on Calu-1 [9]; 35% in the test on A549 [13]. Besides, the Activity was determined as 28% in the test on A549 [14], 18% in the test on A549 [15] and 12% in the test with A549 [16]. Moreover, the Ratio in the test with T47D [2] turned out to be 12; in the test on MDA-MB-468 [8], 3.46; with A549 [10] it was 0.75; in the test on A549 [11], 0.6. In test [4], the inhibition entry is “inactive”. This molecule yielded an EC50 with Calu-1 [6] of 0.9 µM. Moreover, the 50% inhibitory concentration (IC50) is more than 100 µM at CDK6/cyclin D1, more than 50 µM in test [12], more than 5 µM on Cytochrome P450 1A2 and more than 100 µM against CDK2/Cyclin A2. The inhibition entry (in test [17]; on Tubulin (Sus scrofa)) was “Active” each time.
